In ChEMBL document CHEMBL1121731, “Synthesis and neuroleptic activity of benzamides. Cis-N-(1-benzyl-2-methylpyrrolidin-3-yl)-5-chloro-2-methoxy-4-(methylamino)benzamide and related compounds” (1981):

How the values were obtained:
Format in all cases: functional
[1] = tested on: Rattus norvegicus; assay: Subcutaneous dose to inhibit apomorphine-induced stereotyped behavior in 50% of rats
How it was run: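 Test drugs given subcutaneously to rats; 30 min later apomorphine 1.25 mg/kg i.v. Inhibition scored positive unless both gnawing and licking were seen during 20 min after apomorphine. ED50 estimated by Litchfield–Wilcoxon or graphical method, 6–12 rats per dose.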

[2] = species: Rattus norvegicus; assay: Effective dose to induce catalepsy in 50% of the rats
[3] = species: Rattus norvegicus; assay: The inhibitory effect on the continuous avoidance was expressed as the dose to increase the number of electroshocks by 60% of the rats
How it was run: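 Modified Sidman continuous avoidance schedule in rats; shock-shock interval 5 s, response-shock interval 25 s; only rats receiving fewer than 19 shocks/h used. Drugs given subcutaneously; effect expressed as dose raising electroshocks by 60 (1 shock/min) between 1 and 2 h post-dose.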

[4] = Ratio of ED50 for inhibition of catalepsy induction to stereotypy induction
[5] = species: Rattus norvegicus; assay: Effective dose to induce catalepsy in 50% of the rats (95% confidence limits included in parentheses)
[6] = Rattus norvegicus, sc, read-out: ED50

Structure (SMILES): COc1cc(NC(C)=O)c(Cl)cc1C(=O)NC1CCN(Cc2ccccc2)C1 (configuration not stated)
- ED50 [1, 6]: 1.8 mg/kg

Structure (SMILES): CCN1C(CNC(=O)c2cc(Cl)c(NC)cc2OC)CCC1c1ccccc1 (configuration not stated)
- ED50 [1, 6]: > 30 mg/kg

Structure (SMILES): CCN(CC)CCNC(=O)c1cc(Cl)c(N)cc1OC [METOCLOPRAMIDE]
- ED50 [1, 6]: 3.1 mg/kg
- ED50 [2]: 26 mg/kg
- ED50 [3]: 2.6 mg/kg
- Ratio [4]: 8.4

Structure (SMILES): COc1ccc(S(N)(=O)=O)cc1C(=O)NCCN(C)Cc1ccccc1
- ED50 [1, 6]: > 30 mg/kg

Structure (SMILES): CCN(CCNC(=O)c1cc(Cl)c(N)cc1OC)Cc1ccc(Cl)cc1
- ED50 [1, 6]: 0.24 mg/kg

Structure (SMILES): COc1cc(N(C)C)c(Cl)cc1C(=O)NCC1CCCN1C1CCCCC1.O=C(O)C(=O)O (configuration not stated)
- ED50 [1, 6]: > 30 mg/kg

Structure (SMILES): CCN(CCNC(=O)c1cc(Cl)c(N)cc1OC)Cc1ccccn1
- ED50 [1, 6]: 30 mg/kg

Structure (SMILES): O=C(CCCN1CCC(O)(c2ccc(Cl)cc2)CC1)c1ccc(F)cc1 [HALOPERIDOL]
- ED50 [1, 6]: 0.095 mg/kg
- ED50 [2]: 1 mg/kg
- ED50 [3]: 0.021 mg/kg
- Ratio [4]: 11

Structure (SMILES): CCN1CCCC1CNC(=O)c1cc(Cl)c(N)cc1OC (configuration not stated)
- ED50 [1, 6]: > 30 mg/kg

Structure (SMILES): COc1cc(NC=O)c(Cl)cc1C(=O)NC1CCN(Cc2ccccc2)C1 (configuration not stated)
- ED50 [1, 6]: 0.6 mg/kg

Structure (SMILES): CCN1CCC(NC(=O)c2cc(Cl)c(NC)cc2OC)C1 (configuration not stated)
- ED50 [1, 6]: 10 mg/kg

Structure (SMILES): CCN(CCNC(=O)c1cc(Cl)c(N)cc1OC)Cc1ccc(Cl)cc1Cl
- ED50 [1, 6]: 10 mg/kg

Structure (SMILES): CCNc1cc(OC)c(C(=O)NC2CCN(Cc3ccccc3)C2)cc1Cl (configuration not stated)
- ED50 [1, 6]: 0.1 mg/kg

Structure (SMILES): COc1cc(N)c(Cl)cc1C(=O)NC1CCN(Cc2ccccc2)C1 (configuration not stated)
- ED50 [1, 6]: 0.17 mg/kg

Structure (SMILES): CCNS(=O)(=O)c1ccc(OC)c(C(=O)NCCN(C)Cc2ccccc2)c1
- ED50 [1, 6]: > 30 mg/kg

Structure (SMILES): COc1ccc(OC)c(C(=O)NCCN(C)Cc2ccccc2)c1.Cl
- ED50 [1, 6]: 3 mg/kg

Structure (SMILES): CCN1CCCC1CNC(=O)c1cc(S(N)(=O)=O)ccc1OC (configuration not stated) [SULPIRIDE]
- ED50 [1, 6]: > 100 mg/kg

Structure (SMILES): COc1cc(N)c(Cl)cc1C(=O)NCC1CCCN1Cc1ccccc1 (configuration not stated)
- ED50 [1, 6]: 1.1 mg/kg

Structure (SMILES): COc1ccc(S(C)(=O)=O)cc1C(=O)NCCN(C)Cc1ccccc1
- ED50 [1, 6]: 3 mg/kg

Structure (SMILES): COc1cc(N)c(Cl)cc1C(=O)NCCN(Cc1ccccc1)C(C)(C)C
- ED50 [1, 6]: > 30 mg/kg

Structure (SMILES): CCCCN(CCNC(=O)c1cc(Cl)c(N)cc1OC)Cc1ccc(Cl)cc1
- ED50 [1, 6]: 20 mg/kg

Structure (SMILES): COc1cc(N2CCCC2)c(Cl)cc1C(=O)NC1CCN(Cc2ccccc2)C1 (configuration not stated)
- ED50 [1, 6]: 0.6 mg/kg

Structure (SMILES): CCCN(CCNC(=O)c1cc(Cl)c(N)cc1OC)Cc1ccc(Cl)cc1
- ED50 [1, 6]: 3 mg/kg

Structure (SMILES): CCC1c2ccccc2CN1CNC(=O)c1cc(Cl)c(N)cc1OC (configuration not stated)
- ED50 [1, 6]: 1 mg/kg

Structure (SMILES): CNc1cc(OC)c(C(=O)NC2CCN(Cc3ccccc3)C2C)cc1Cl (cis isomer)
- Ratio [4]: 66

Structure (SMILES): COc1cc(N)c(Cl)cc1C(=O)NCCN(C)CC1CCCCC1
- ED50 [1, 6]: 3 mg/kg

Structure (SMILES): COc1cc(N)c(Cl)cc1C(=O)NCCN(C)C(C)c1ccccc1 (configuration not stated)
- ED50 [1, 6]: 1 mg/kg

Structure (SMILES): CNc1cc(OC)c(C(=O)NC2CCN(Cc3ccccc3)C2C)cc1Cl (cis isomer) [NEMONAPRIDE]
- ED50 [1]: 0.0076 mg/kg
- ED50 [5]: 0.5 mg/kg
- ED50 [3]: 0.0034 mg/kg

Structure (SMILES): CCCNc1cc(OC)c(C(=O)NC2CCN(Cc3ccccc3)C2)cc1Cl (configuration not stated)
- ED50 [1, 6]: 17 mg/kg

Structure (SMILES): CNc1cc(OC)c(C(=O)NC2CCN(Cc3ccccc3)C2C)cc1Cl (trans isomer) [NEMONAPRIDE]
- ED50 [1]: 0.057 mg/kg

Structure (SMILES): COc1cc(N)c(Cl)cc1C(=O)NCCN(C)Cc1ccccc1C
- ED50 [1, 6]: 2 mg/kg

Structure (SMILES): COc1cc(N)c(Cl)cc1C(=O)NCC1CCC(C)N1Cc1ccccc1 (configuration not stated)
- ED50 [1, 6]: 0.67 mg/kg

Structure (SMILES): CCN(CCNC(=O)c1cc(Cl)c(N)cc1OC)Cc1ccc(OC)cc1
- ED50 [1, 6]: 0.2 mg/kg

Structure (SMILES): COc1cc(N)c(Cl)cc1C(=O)NCCN(C)Cc1ccccc1C(F)(F)F
- ED50 [1, 6]: 30 mg/kg

Structure (SMILES): CNc1cc(OC)c(C(=O)NCCN(C)Cc2ccccc2)cc1Cl.Cl
- ED50 [1, 6]: 0.21 mg/kg
- ED50 [2]: 16.5 mg/kg
- ED50 [3]: 0.041 mg/kg
- Ratio [4]: 79

Structure (SMILES): COc1cc(N(C)C)c(Cl)cc1C(=O)NC1CCN(C2CCCCC2)C1 (configuration not stated)
- ED50 [1, 6]: 1 mg/kg

Structure (SMILES): COc1cc(N(C)C(C)=O)c(Cl)cc1C(=O)NC1CCN(Cc2ccccc2)C1 (configuration not stated)
- ED50 [1, 6]: > 30 mg/kg

Structure (SMILES): COc1cc(N)c(Cl)cc1C(=O)NCCN(Cc1ccc(Cl)cc1)C(C)C
- ED50 [1, 6]: 3 mg/kg

Structure (SMILES): COc1cc(N(C)C)c(Cl)cc1C(=O)NC1CCN(Cc2ccccc2)C1 (configuration not stated)
- ED50 [1, 6]: 0.12 mg/kg

Structure (SMILES): CCN1CCCC1CNC(=O)c1cc(S(=O)(=O)CC)ccc1OC (configuration not stated) [SULTOPRIDE]
- ED50 [1, 6]: 18 mg/kg

Structure (SMILES): CCN(CCNC(=O)c1cc(Cl)c(N)cc1OC)Cc1ccco1
- ED50 [1, 6]: 3 mg/kg

Structure (SMILES): CCN(CCNC(=O)c1cc(Cl)c(N)cc1OC)Cc1ccccc1Cl
- ED50 [1, 6]: 10 mg/kg

Structure (SMILES): COc1cc(C(=O)NCCN(C)Cc2ccccc2)cc(OC)c1OC
- ED50 [1, 6]: > 30 mg/kg

Structure (SMILES): COc1cc(N(C)C)c(Cl)cc1C(=O)NCCN(C)Cc1ccccc1
- ED50 [1, 6]: 0.54 mg/kg

Structure (SMILES): CCNCCNC(=O)c1cc(Cl)c(N)cc1OC [MONODEETHYLATED-MCP]
- ED50 [1, 6]: > 30 mg/kg

Structure (SMILES): COc1ccc(Cl)cc1C(=O)NCCN(C)Cc1ccccc1.Cl
- ED50 [1, 6]: 3 mg/kg

Structure (SMILES): COc1cc(NCc2ccccc2)c(Cl)cc1C(=O)NC1CCN(Cc2ccccc2)C1 (configuration not stated)
- ED50 [1, 6]: > 30 mg/kg

Structure (SMILES): COc1cc(N)c(Cl)cc1C(=O)NCCN(C)Cc1ccccc1
- ED50 [1, 6]: 0.38 mg/kg

Structure (SMILES): CCN(CCNC(=O)c1cc(Cl)c(N)cc1OC)Cc1cccc(OC)c1
- ED50 [1, 6]: 1 mg/kg

Structure (SMILES): CCN(CCNC(=O)c1cc(Cl)c(N)cc1OC)Cc1ccccc1OC
- ED50 [1, 6]: 10 mg/kg

Structure (SMILES): CNc1cc(OC)c(C(=O)NCC2CCC(C)N2Cc2ccccc2)cc1Cl.Cl (configuration not stated)
- ED50 [1, 6]: 0.35 mg/kg
- ED50 [2]: 13.5 mg/kg
- ED50 [3]: 0.11 mg/kg
- Ratio [4]: 39

Structure (SMILES): CNc1cc(OC)c(C(=O)NC2CCN(Cc3ccccc3)C2)cc1Cl (configuration not stated)
- ED50 [1, 6]: 0.016 mg/kg
- ED50 [2]: 1.6 mg/kg
- ED50 [3]: 0.008 mg/kg
- Ratio [4]: 100

Structure (SMILES): CCN(CCNC(=O)c1cc(Cl)c(N)cc1OC)Cc1ccccc1
- ED50 [1, 6]: 0.31 mg/kg

Structure (SMILES): CCN(CCNC(=O)c1cc(Cl)c(N)cc1OC)Cc1ccc(F)cc1
- ED50 [1, 6]: 0.2 mg/kg

Structure (SMILES): COc1cc(N(C)C(=O)C(F)(F)F)c(Cl)cc1C(=O)NC1CCN(Cc2ccccc2)C1 (configuration not stated)
- ED50 [1, 6]: 0.3 mg/kg

Structure (SMILES): COc1cc(N)c(Cl)cc1C(=O)NCCN(Cc1ccccc1)Cc1ccccc1
- ED50 [1, 6]: > 30 mg/kg

Structure (SMILES): CCN(CCNC(=O)c1cc(Cl)c(N)cc1OC)Cc1cccc(Cl)c1
- ED50 [1, 6]: 0.58 mg/kg

Structure (SMILES): COc1cc(N)c(Cl)cc1C(=O)NC1CCN(C2CCCCC2)C1 (configuration not stated)
- ED50 [1, 6]: 1.8 mg/kg

Structure (SMILES): CNc1cc(OC)c(C(=O)NCC2CCCN2Cc2ccccc2)cc1Cl.Cl (configuration not stated)
- ED50 [1, 6]: 0.94 mg/kg

Structure (SMILES): CN(CCNC(=O)c1ccc(F)cc1)Cc1ccccc1.Cl
- ED50 [1, 6]: > 30 mg/kg
